# Measurements taken from ChEMBL document CHEMBL4715848, “1,2,3-Triazole tethered 1,2,4-trioxanes: Studies on their synthesis and effect on osteopontin expression in MDA-MB-435 breast cancer cells” (2020).
# Active and inactive are the calls of the source. The calls are words filed in the database; no cut-off is given here.
# Test system: not listed separately
# Experiment: (§1) Down regulation of OPN expression in human MDA-MB-435 cells at 50 uM measured after 24 hrs by Western blot analysis relative to control
# Assay type: functional
# Method in brief: (§2)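 MDA-MB-435 cells (1x10^6 per 6 cm plate) grown 24 h in DMEM/10% FBS with penicillin-streptomycin, 37 °C, 5% CO2, then serum-starved 24 h. Treated 24 h with compound at 50 µM against a DMSO control. Secreted OPN in serum-free supernatant run on non-reducing 10% SDS-PAGE. Lysate β-actin run on 10% SDS-PAGE. Both probed with monoclonal antibodies, read by chemiluminescence and quantified by densitometry.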
row,Compound,fold change (FC)
1,COc1ccc(C2OOC(C)(C)C(CCC(C)CCn3cc(COC4[C@H]5OCO[C@H]5CO[C@@]45COC(C)(C)O5)nn3)O2)cc1 (stereo partly specified),0.2
2,C[C@@H]1CC[C@H]2[C@@H](C)C(O)O[C@@H]3O[C@]4(C)CC[C@@H]1[C@]32OO4 (stereo partly specified),0.45
3,CC(CCC1OC(c2ccc(Cl)cc2)OOC1(C)C)CCn1cc(COC2[C@H]3OCO[C@H]3CO[C@@]23COC(C)(C)O3)nn1 (stereo partly specified),0.15
4,CC(CCC1OC(c2cccc(Br)c2)OOC1(C)C)CCn1cc(COC2[C@H]3OCO[C@H]3CO[C@@]23COC(C)(C)O3)nn1 (stereo partly specified),0.15
5,C[C@@H]1CC[C@H]2[C@@H](C)C(OCc3cn(Cc4ccccc4)nn3)O[C@@H]3O[C@]4(C)CC[C@@H]1[C@]32OO4 (stereo partly specified),0.3
6,CC(CCC1OC(c2ccco2)OOC1(C)C)CCn1cc(COC2[C@H]3OCO[C@H]3CO[C@@]23COC(C)(C)O3)nn1 (stereo partly specified),0.12

# Test system: MDA-MB-435
# Experiment: as §1
# Assay type: functional
# Method in brief: as §2
row,Compound,inhibition
1,CC(CCC1OC(c2ccc([N+](=O)[O-])cc2)OOC1(C)C)CCn1cc(COC2[C@H]3OCO[C@H]3CO[C@@]23COC(C)(C)O3)nn1 (stereo partly specified),inactive
2,CC(CCC1OC(c2ccccc2Br)OOC1(C)C)CCn1cc(-c2ccc(-c3cn(CCC(C)CCC4OC(c5ccccc5Br)OOC4(C)C)nn3)cc2)nn1 (stereo unspecified),inactive
3,CC(CCC1OC2(CCCCC2)OOC1(C)C)CCn1cc(-c2ccc(-c3cn(CCC(C)CCC4OC5(CCCCC5)OOC4(C)C)nn3)cc2)nn1 (stereo unspecified),inactive
4,C[C@@H]1CC[C@H]2[C@@H](C)C(=O)O[C@@H]3O[C@@]4(C)CC[C@@H]1[C@]32OO4,inactive
5,CC(CCC1OC(c2ccc(Cl)cc2)OOC1(C)C)CCn1cc(-c2ccc(-c3cn(CCC(C)CCC4OC(c5ccc(Cl)cc5)OOC4(C)C)nn3)cc2)nn1 (stereo unspecified),inactive
6,CC(CCC1OC(c2ccc3c(c2)OCO3)OOC1(C)C)CCn1cc(-c2ccc(-c3cn(CCC(C)CCC4OC(c5ccc6c(c5)OCO6)OOC4(C)C)nn3)cc2)nn1 (stereo unspecified),inactive
7,COc1ccc(C2OOC(C)(C)C(CCC(C)CCn3cc(-c4ccc(-c5cn(CCC(C)CCC6OC(c7ccc(OC)cc7)OOC6(C)C)nn5)cc4)nn3)O2)cc1 (stereo unspecified),inactive
8,CC(CCC1OC2(CCCCC2)OOC1(C)C)CCn1cc(COC2[C@H]3OCO[C@H]3CO[C@@]23COC(C)(C)O3)nn1 (stereo partly specified),inactive
9,CC(CCC1OC(c2cccc([N+](=O)[O-])c2)OOC1(C)C)CCn1cc(COC2[C@H]3OCO[C@H]3CO[C@@]23COC(C)(C)O3)nn1 (stereo partly specified),inactive
10,CC(CCC1OC(c2ccccc2Br)OOC1(C)C)CCn1cc(COC2[C@H]3OCO[C@H]3CO[C@@]23COC(C)(C)O3)nn1 (stereo partly specified),inactive
11,CC(CCC1OC(c2ccco2)OOC1(C)C)CCn1cc(-c2ccc(-c3cn(CCC(C)CCC4OC(c5ccco5)OOC4(C)C)nn3)cc2)nn1 (stereo unspecified),inactive
12,CC(CCC1OC(c2cccc(Br)c2)OOC1(C)C)CCn1cc(-c2ccc(-c3cn(CCC(C)CCC4OC(c5cccc(Br)c5)OOC4(C)C)nn3)cc2)nn1 (stereo unspecified),inactive
13,CC(CCC1OC(c2ccc3c(c2)OCO3)OOC1(C)C)CCn1cc(COC2[C@H]3OCO[C@H]3CO[C@@]23COC(C)(C)O3)nn1 (stereo partly specified),inactive
14,CC(CCC1OC(c2ccc(F)cc2)OOC1(C)C)CCn1cc(-c2ccc(-c3cn(CCC(C)CCC4OC(c5ccc(F)cc5)OOC4(C)C)nn3)cc2)nn1 (stereo unspecified),inactive
15,CC(CCC1OC(c2cccc3ccccc23)OOC1(C)C)CCn1cc(COC2[C@H]3OCO[C@H]3CO[C@@]23COC(C)(C)O3)nn1 (stereo partly specified),inactive
16,CC(CCC1OC(C)(c2ccc(Cl)cc2)OOC1(C)C)CCn1cc(-c2ccc(-c3cn(CCC(C)CCC4OC(C)(c5ccc(Cl)cc5)OOC4(C)C)nn3)cc2)nn1 (stereo unspecified),inactive
17,CC(CCC1OC(c2cccc3ccccc23)OOC1(C)C)CCn1cc(-c2ccc(-c3cn(CCC(C)CCC4OC(c5cccc6ccccc56)OOC4(C)C)nn3)cc2)nn1 (stereo unspecified),inactive
18,CC(CCC1OC(c2ccc(F)cc2)OOC1(C)C)CCn1cc(COC2[C@H]3OCO[C@H]3CO[C@@]23COC(C)(C)O3)nn1 (stereo partly specified),inactive
19,Cc1ccc(C2OOC(C)(C)C(CCC(C)CCn3cc(-c4ccc(-c5cn(CCC(C)CCC6OC(c7ccc(C)cc7)OOC6(C)C)nn5)cc4)nn3)O2)cc1 (stereo unspecified),inactive
20,CC(CCC1OC(c2ccc([N+](=O)[O-])cc2)OOC1(C)C)CCn1cc(-c2ccc(-c3cn(CCC(C)CCC4OC(c5ccc([N+](=O)[O-])cc5)OOC4(C)C)nn3)cc2)nn1 (stereo unspecified),inactive
21,Cc1ccc(C2OOC(C)(C)C(CCC(C)CCn3cc(COC4[C@H]5OCO[C@H]5CO[C@@]45COC(C)(C)O5)nn3)O2)cc1 (stereo partly specified),inactive

# Test system: not listed separately
# Experiment: Down regulation of OPN expression in human MDA-MB-435 cells at 10 uM measured after 24 hrs by Western blot analysis relative to control
# Assay type: functional
# Method in brief: as §2, with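 “10” for “50”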
row,Compound,fold change (FC)
1,COc1ccc(C2OOC(C)(C)C(CCC(C)CCn3cc(COCCNCCOCc4cn(CCC(C)CCC5OC(c6ccc(OC)cc6)OOC5(C)C)nn4)nn3)O2)cc1 (stereo unspecified),0.43
2,CC(CCC1OC(c2ccccc2)OOC1(C)C)CCn1cc(COCCNCCOCc2cn(CCC(C)CCC3OC(c4ccccc4)OOC3(C)C)nn2)nn1 (stereo unspecified),0.11
3,Cc1ccc(C2OOC(C)(C)C(CCC(C)CCn3cc(COCCNCCOCc4cn(CCC(C)CCC5OC(c6ccc(C)cc6)OOC5(C)C)nn4)nn3)O2)cc1 (stereo unspecified),0.15
4,CC(CCC1OC(c2ccc(Cl)cc2)OOC1(C)C)CCn1cc(COCCNCCOCc2cn(CCC(C)CCC3OC(c4ccc(Cl)cc4)OOC3(C)C)nn2)nn1 (stereo unspecified),0.45
5,CC(CCC1OC(c2ccc([N+](=O)[O-])cc2)OOC1(C)C)CCn1cc(COCCNCCOCc2cn(CCC(C)CCC3OC(c4ccc([N+](=O)[O-])cc4)OOC3(C)C)nn2)nn1 (stereo unspecified),0.28
6,CC(CCC1OC(c2cccc(Br)c2)OOC1(C)C)CCn1cc(COCCNCCOCc2cn(CCC(C)CCC3OC(c4cccc(Br)c4)OOC3(C)C)nn2)nn1 (stereo unspecified),0.26
7,CC(CCC1OC(c2ccc(F)cc2)OOC1(C)C)CCn1cc(COCCNCCOCc2cn(CCC(C)CCC3OC(c4ccc(F)cc4)OOC3(C)C)nn2)nn1 (stereo unspecified),0.17
8,CC(CCC1OC2(CCCCC2)OOC1(C)C)CCn1cc(COCCNCCOCc2cn(CCC(C)CCC3OC4(CCCCC4)OOC3(C)C)nn2)nn1 (stereo unspecified),0.27
9,CC(CCC1OC(c2ccc3c(c2)OCO3)OOC1(C)C)CCn1cc(COCCNCCOCc2cn(CCC(C)CCC3OC(c4ccc5c(c4)OCO5)OOC3(C)C)nn2)nn1 (stereo unspecified),0.33
